In the library only some 0.72% were active in any assay of this set; here they are far more common.
mIAP inh = blocks mouse intestinal alkaline phosphatase; purified mouse IAP, CDP-Star luminescence, 30 min; inhibition, % at 10 µM; 0.2% of 330,000 active; AID 2806;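 active means inhibition of at least 40% at 10 µM in the primary screen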;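 further: plate controls were DMSO with enzyme for no effect and no enzyme wells for full effect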
bIAP inhibitor = intestinal alkaline phosphatase (bovine) inhibition; purified bovine IAP, CDP-star luminescence, 30 min; inhibition, % at 20 µM; 190,000 tested, under 10 active;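 active means over 50% inhibition of intestinal alkaline phosphatase at 20 µM in the single-dose screen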
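Assay system: bovine IAP enzyme; medium: DEA buffer 100 mM, pH 9.8, with MgCl2 1.0 mM, ZnCl2 0.02 mM; doses: 20 µM single dose; incubation: enzyme reaction for 30 min at room temperature; detection: CDP-star luminescence signal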
hIAP block = blocks human intestinal alkaline phosphatase; purified IAP, CDP-Star luminescence, 30 min; inhibition, % at 10 µM; 0.12% of 330,000 active; P09923; AID 2544;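 active means inhibition reaching a set limit with compound at 10 µM in the primary screen, cut at about 35% in these data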;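 further: plate controls were DMSO wells with enzyme for no effect and no-enzyme buffer wells for full effect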
Target sequence (P09923 whole entry, looked up): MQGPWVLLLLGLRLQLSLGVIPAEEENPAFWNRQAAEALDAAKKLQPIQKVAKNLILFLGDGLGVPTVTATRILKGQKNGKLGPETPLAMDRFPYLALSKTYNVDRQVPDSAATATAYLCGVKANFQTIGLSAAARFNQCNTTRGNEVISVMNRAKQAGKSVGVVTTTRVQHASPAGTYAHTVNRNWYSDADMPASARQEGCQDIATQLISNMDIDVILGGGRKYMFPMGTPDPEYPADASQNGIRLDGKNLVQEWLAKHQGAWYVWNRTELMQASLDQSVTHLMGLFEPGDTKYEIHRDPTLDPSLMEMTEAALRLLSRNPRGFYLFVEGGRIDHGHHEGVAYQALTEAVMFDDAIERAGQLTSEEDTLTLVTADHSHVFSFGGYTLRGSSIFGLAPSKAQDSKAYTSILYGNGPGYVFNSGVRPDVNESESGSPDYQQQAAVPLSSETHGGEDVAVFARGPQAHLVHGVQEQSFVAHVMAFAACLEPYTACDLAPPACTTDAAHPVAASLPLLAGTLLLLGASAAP
mIAP activ = mouse IAP activation; muIAP, CDP-Star luminescence, 30 min; hits give high values; 1 = vehicle-only enzyme signal, 0 = enzyme-free wells; activation factor at 10 µM; 0.24% of 330,000 active; AID 2805;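 active means activation factor of at least 2 at 20 µM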
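System: mouse IAP enzyme. Reagent: CDP-Star chemiluminescent phosphatase substrate. Benchmarks: DMSO wells, no-enzyme wells. Times: 30 min enzyme-substrate-compound incubation at room temperature. Detection: luminescence from enzymatic CDP-Star hydrolysis. Doses: test compounds delivered from DMSO solution.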
hIAP act = human IAP activation; P09923; purified human IAP, CDP-Star luminescence, 30 min; hits give high values; 1 = vehicle-only enzyme, 0 = enzyme-free background; activation factor at 10 µM; 0.16% of 330,000 active; AID 2524;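 active means activation factor of the enzyme at least 2-fold when tested at 20 µM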
bIAP activator = increases bovine intestinal alkaline phosphatase activity. purified bovine IAP, CDP-star luminescence, 30 min; hits give high values; fold of DMSO-control signal, blank-subtracted. activation factor at 20 µM. 0.17% of 200,000 active. AID 1016;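 active means activation factor of 2 or more at 20 µM, a signal rise over negative controls twice the positive control's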
mIAP inh conf = mouse IAP inhibition confirmation | purified mouse IAP, CDP-Star luminescence, 30 min | 4.7% of 11,000 active | inhibition, % at 10 µM | shares compounds with mIAP inh;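 active means inhibition of at least 40% at 10 µM in either of the two replicates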;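 further: plate controls were DMSO wells with enzyme for no effect and buffer wells lacking enzyme for full effect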
Starred values were filed as active, the others as inactive.

COCCN(C(=O)COC(=O)c1sccc1C)c1c(N)n(Cc2ccccc2)c(=O)[nH]c1=O was read as mIAP inh -4, hIAP block -36, mIAP activ 1 and hIAP act 1.4.
Screening CC(C)(C)c1ccc(O)c(N=Cc2cc3c(cc2[N+](=O)[O-])OCO3)c1 returned mIAP inh 42*, hIAP block 7, mIAP activ 0.58, hIAP act 0.93 and mIAP inh conf 49*.
O=C(NC1(Cc2ccccc2)CCN(Cc2ccc(-c3ccccc3)cc2)C1=O)c1ccccc1 (centres undefined) was read as mIAP inh -17, hIAP block -2, mIAP activ 1.2 and hIAP act 1.
For O=C(NNC(=S)NCc1ccco1)c1ccc(Cl)s1 the results were mIAP inh 14, bIAP inhibitor 2, hIAP block -36, mIAP activ 0.86, hIAP act 1.4 and bIAP activator 1.
CC(C)CNC(=S)NC(=O)c1csc([N+](=O)[O-])c1 was read as mIAP inh 11, hIAP block -18, mIAP activ 0.89 and hIAP act 1.2.
`O=C(Cn1c(CO)nc2ccccc21)Nc1ccccc1Cl` gave mIAP inh -1, bIAP inhibitor 5, hIAP block 2, mIAP activ 1, hIAP act 0.98 and bIAP activator 0.9.
For CCC(C(=O)NCCC(C)C)n1ccc2cc(S(=O)(=O)N3CCCCC3)ccc21 (centres undefined) the results were mIAP inh -170, hIAP block -14, mIAP activ 2.7*, hIAP act 1.1 and mIAP inh conf -159.
`Cc1cc(O)c(Sc2ncn[nH]2)cc1NS(=O)(=O)c1ccc(Cl)cc1` gave mIAP inh 47*, hIAP block -10, mIAP activ 0.53, hIAP act 1.1 and mIAP inh conf 44*.
Screening Cc1cc(/C=C2\SC(=S)NC2=O)c(C)n1-c1ccc(O)cc1 returned mIAP inh 73*, hIAP block 12, mIAP activ 0.27, hIAP act 0.88 and mIAP inh conf 71*.
Screening CCCOc1ccc(C(=O)NNC(=S)NC(=O)c2ccccc2)cc1 returned mIAP inh 8, hIAP block -27, mIAP activ 0.93 and hIAP act 1.3.
Cc1ccc(C)c(NC(=O)c2cc(-c3cc(C)c(C)cc3O)n[nH]2)c1 was read as mIAP inh -30, hIAP block -92, mIAP activ 1.3 and hIAP act 1.9.
Cc1ccc(NS(=O)(=O)c2ccc3[nH]c(=O)oc3c2)cc1Cl was read as mIAP inh 20, hIAP block 8, mIAP activ 0.8 and hIAP act 0.93.
For Cc1nc(N)sc1-c1csc(Nc2cccc(C(=O)O)c2)n1 the results were mIAP inh 52*, hIAP block 10, mIAP activ 0.48, hIAP act 0.9 and mIAP inh conf 54*.
`CNC(=O)c1ccc(NC(=O)Cc2ccc(S(=O)(=O)N3CCOCC3)s2)cc1` gave mIAP inh 4, hIAP block 15, mIAP activ 0.96 and hIAP act 0.85.
`COc1ccc(N=C2C(=O)N3c4c(cccc42)C(C)=CC3(C)C)cc1` gave mIAP inh 7, bIAP inhibitor 4, hIAP block -2, mIAP activ 0.93, hIAP act 1 and bIAP activator 1.
For O=C(CNc1cccc(Cl)c1)NNC(=S)NCc1ccccc1 the results were mIAP inh 6, bIAP inhibitor 0, hIAP block -67, mIAP activ 0.94, hIAP act 1.7 and bIAP activator 1.
c1ccc(Cn2c(CNc3nc4ccccc4n3CCN3CCCCC3)nc3ccccc32)cc1 was read as mIAP inh -59, bIAP inhibitor 11, hIAP block -93, mIAP activ 1.6, hIAP act 1.9 and bIAP activator 0.9.
Screening NC(=O)c1ccsc1NC(=O)COC(=O)c1cc(Cl)ccc1O returned mIAP inh -8, hIAP block 10, mIAP activ 1.1 and hIAP act 0.9.
For COc1cccc(Oc2ccc(C(F)(F)F)cc2NC(=O)CN2C(=O)NC3(CCCC3)C2=O)c1 the results were mIAP inh -16, hIAP block -14, mIAP activ 1.2 and hIAP act 1.1.
Screening CNC(=S)NC1CC2CCC(C1)N2Cc1ccccc1 (centres undefined) returned mIAP inh -2, bIAP inhibitor 10, hIAP block 7, mIAP activ 1, hIAP act 0.93 and bIAP activator 0.9.
Screening O=C1/C(=C\c2ccco2)SC(=S)N1c1ccc(O)cc1 returned mIAP inh 78*, bIAP inhibitor 8, hIAP block 1, mIAP activ 0.22, hIAP act 0.99, bIAP activator 0.9 and mIAP inh conf 77*.
`CC(NC(=O)Nc1ccc(Cl)cc1)c1ccc2c(c1)OCO2` (centres undefined) gave mIAP inh -184, hIAP block -14, mIAP activ 2.8*, hIAP act 1.1 and mIAP inh conf -153.
`COCCN=c1scc(-c2ccco2)n1/N=C/c1ccc(O)c(O)c1O` gave mIAP inh 54*, bIAP inhibitor 4, hIAP block -21, mIAP activ 0.46, hIAP act 1.2, bIAP activator 1 and mIAP inh conf 53*.
`CSc1cccc(NC(=O)C2CCN(S(=O)(=O)c3ccc(F)cc3)CC2)c1` gave mIAP inh -205, bIAP inhibitor -17, hIAP block -40, mIAP activ 3*, hIAP act 1.4, bIAP activator 1.2 and mIAP inh conf -98.
Screening O=c1c2ccccc2nc(N/N=C/c2ccc(O)cc2)n1O returned mIAP inh 14, bIAP inhibitor -15, hIAP block -4, mIAP activ 0.86, hIAP act 1 and bIAP activator 1.2.
Screening O=C(CSc1nnc(-c2ccco2)c(-c2ccco2)n1)Nc1ccccc1 returned mIAP inh 45*, bIAP inhibitor 13, hIAP block 10, mIAP activ 0.55, hIAP act 0.9, bIAP activator 0.9 and mIAP inh conf 54*.
`COc1ccc(NC(=O)N(C)C[C@H]2Oc3ccc(NC(=O)NC(C)C)cc3C(=O)N([C@H](C)CO)C[C@@H]2C)cc1` gave mIAP inh -13, hIAP block -19, mIAP activ 1.1 and hIAP act 1.2.
Cc1cc(-c2nc3c4c5c(sc4[nH]c(=O)n3n2)CCC5)c(C)o1 was read as mIAP inh 49*, bIAP inhibitor -4, hIAP block -12, mIAP activ 0.51, hIAP act 1.1, bIAP activator 1 and mIAP inh conf 66*.
`COc1cccc(NC(=O)NC2CCCc3ccccc32)c1` (centres undefined) gave mIAP inh -184, bIAP inhibitor -9, hIAP block 0, mIAP activ 2.8*, hIAP act 1, bIAP activator 1.1 and mIAP inh conf -174.
For CCOc1ccccc1C(=O)NC1CC2CCCC(C1)N2Cc1nnnn1Cc1ccco1 (centres undefined) the results were mIAP inh 8, bIAP inhibitor 4, hIAP block -1, mIAP activ 0.92, hIAP act 1 and bIAP activator 1.

Assay outcomes as filed in PubChem.
